Our source for the Activity and MIC values is ChEMBL document CHEMBL1152458, “Voriconazole inhibits melanization in Cryptococcus neoformans” (2007).

In brackets after ≈: the same amount, converted by molar mass. Activity calls are given as the source filed them. Some results are limits rather than exact numbers.

As a reminder, the MIC is the smallest concentration in the dilution series that meets the test's criterion for growth inhibition.

The subject of assay [1] is Cryptococcus neoformans. Description: Inhibition of melanin formation in Cryptococcus neoformans ATCC 24067 at =<0.5 times MIC after 10 days by plating assay. Type of assay: functional, organism-based. Summed up: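 Strain 24067 yeast grown on minimal-medium agar plates containing 1 mM L-dopa, with or without drug, 10 days at 30°C. Read-out was visual dark pigmentation of colonies and of surrounding agar from secreted laccase. Plates run in triplicate, experiment performed twice.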

Assay [2] relates to Cryptococcus neoformans. Kind of assay: Antifungal activity against Cryptococcus neoformans ATCC 24067 after 72 hrs by NCCLS M27A method. Type of assay: functional. The note with it: ATCC 24067, 72 h.
Assay [3] has as its system Cryptococcus neoformans. Kind of assay: Reduction in LAC1 gene expression in Cryptococcus neoformans ATCC 24067 at 0.25 to 0.5 times MIC after 7 days by qRT-PCR relative to control. Type of assay: functional. In outline:
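Cells grown 7 days at 30°C on foil-covered minimal-medium agar + 1 mM L-dopa ± drug (0.25 or 0.5 MIC). Total RNA was DNase-treated and reverse transcribed, then LAC1 was measured by real-time PCR (40 cycles, 55°C annealing) with melting curve. Expression was normalized to ACT1 using the threshold-cycle method.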
In general terms: In qPCR the cycle at which signal appears reflects the starting amount.

Assay [4] concerns Cryptococcus neoformans. Kind of assay: Inhibition of melanin formation in Cryptococcus neoformans ATCC 24067 at 0.25 times MIC coincubated with L-dopa for 7 days by dry-weight measurement. The assay is classed as functional. Also on record: scale not given: the % may be the effect or the level left. In outline: (§1)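 5 x 10^4 yeasts grown in 50 ml minimal medium + 1 mM L-dopa ± drug (0.25 or 0.5 MIC) at 30°C, 150 rpm, for 7 days. Melanin "ghosts" were isolated by cell-wall lysing enzymes (10 mg/ml, overnight 30°C), proteinase K (1 mg/ml, SDS buffer pH 7.8, 37°C overnight) and boiling 6 M HCl for 1 h. They were then lyophilized and weighed.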

In assay [5] the test system is Cryptococcus neoformans. Kind of assay: Inhibition of melanin formation in Cryptococcus neoformans ATCC 24067 at 0.5 times MIC coincubated with L-dopa for 7 days by dry-weight measurement. The assay is classed as functional. Also on record: scale not given: the % may be the effect or the level left. Summed up:
as §1

The subject of assay [6] is Cryptococcus neoformans. Kind of assay: Increase in phagocytosis of Cryptococcus neoformans ATCC 24067 by mouse J774.16 cells at 0.25 to 0.5 times MIC. Type of assay: functional, organism-based. Summed up:
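Yeasts (5 x 10^4 in 25 ml minimal medium + 1 mM L-dopa, 0.25 or 0.5 MIC drug, 30°C, 150 rpm) sampled on days 3, 5 and 7. They were PBS-washed and added 1:1 to J774.16 macrophages with 10 µg/ml mAb 18B7 for 2 h at 37°C. Monolayers were washed, methanol-fixed and Giemsa-stained. Index is internalized yeasts per macrophage, from 3 wells × 3 fields (~100 macrophages each) at x400.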

For assay [7], the system named is Cryptococcus neoformans. Kind of assay: Antifungal activity against Cryptococcus neoformans ATCC 24067 assessed as effect on growth rate at 0.25 to 0.5 times MIC. Type of assay: functional, organism-based. In outline:
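C. neoformans 24067 grown at 30°C in minimal medium with L-dopa, with drug at several sub-MIC levels up to 0.5 MIC. Inoculum was 5 x 10^4 cells in 50 ml per concentration, with growth followed over time.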

In assay [8] the test system is Toxicodendron vernicifluum. Description: Inhibition of Rhus vernificera recombinant laccase-mediated ABTS oxidation. Summed up: (§2)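 Commercial Rhus vernificera laccase incubated with voriconazole, varying concentrations of either enzyme or drug, in PBS. ABTS 1 mM final, 30°C for 2 h, with absorbance read at 420 nm.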
In assay [9] the test system is Toxicodendron vernicifluum. Kind of assay: Inhibition of recombinant Rhus vernificera laccase-mediated ABTS oxidation measured as inhibition activity with respect to decrease in enzyme concentration from 1 to 0.001 U/mL at 1 ug/ml. In outline:
as §2

Assay [10] relates to Cryptococcus neoformans. Kind of assay: Inhibition of intact recombinant Cryptococcus neoformans ATCC 24067 laccase-mediated ABTS oxidation at 0.5 times MIC after 2 hrs. In outline:
(§3)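 Yeasts grown 72 h at 30°C in asparagine medium with glucose, then 36 h without glucose. Intact cells were used at 1 x 10^8/ml in PBS ± voriconazole. Alternatively, bead-beaten cytoplasmic extracts in 0.1 M Na2HPO4 with protease inhibitor were used. ABTS 1 mM final, 30°C for 2 h; cells removed and A420 read against a no-ABTS baseline. Rhus laccase (1 U/ml) served as positive control. Run twice.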

The test system of assay [11] is Toxicodendron vernicifluum. Kind of assay: Inhibition of cytoplasmic extract of recombinant Rhus vernificera laccase-mediated ABTS oxidation at 0.5 times MIC after 2 hrs. In outline: as §3

As to `C[C@@H]1[C@H](O)[C@@H](C)/C=C/C=C/C=C/C=C/C=C/C=C/C=C/[C@H](O[C@@H]2O[C@H](C)[C@@H](O)[C@H](N)[C@@H]2O)C[C@@H]2O[C@](O)(C[C@@H](O)C[C@@H](O)[C@H](O)CC[C@@H](O)C[C@@H](O)CC(=O)O[C@H]1C)C[C@H](O)[C@H]2C(=O)O` [AMPHOTERICIN B], in the assay on Cryptococcus neoformans [1], the outcome was inactive. This compound also came in with an MIC with Cryptococcus neoformans [2] of 0.125 µg/mL (≈ 0.135 µM).

Regarding `CC[C@H](C)C[C@H](C)CCCCCCCCC(=O)N[C@H]1C[C@@H](O)[C@@H](NCCN)NC(=O)[C@@H]2[C@@H](O)CCN2C(=O)[C@H]([C@H](O)CCN)NC(=O)[C@H]([C@H](O)[C@@H](O)c2ccc(O)cc2)NC(=O)[C@@H]2C[C@@H](O)CN2C(=O)[C@H]([C@@H](C)O)NC1=O` [CASPOFUNGIN], the MIC against Cryptococcus neoformans [2] was 8 µg/mL (≈ 7.32 µM).

Turning to `OC(Cn1cncn1)(Cn1cncn1)c1ccc(F)cc1F` [FLUCONAZOLE], in the assay on Cryptococcus neoformans [3], the result was inactive. Besides, the Activity with Cryptococcus neoformans [4] came out at 2.7%; in the assay on Cryptococcus neoformans [5], 17.3%. Further, the minimum inhibitory concentration (MIC) against Cryptococcus neoformans [2] was found to be 1 µg/mL (≈ 3.27 µM).

In the assay on Cryptococcus neoformans [2], `CCC(C)n1ncn(-c2ccc(N3CCN(c4ccc(OCC5COC(Cn6cncn6)(c6ccc(Cl)cc6Cl)O5)cc4)CC3)cc2)c1=O` (stereo not drawn) [ITRACONAZOLE] returned a minimal inhibitory concentration (MIC) below 0.625 µg/mL.

For the compound `C[C@@H](c1ncncc1F)[C@](O)(Cn1cncn1)c1ccc(F)cc1F` [VORICONAZOLE], the result (with Cryptococcus neoformans [6]; in assay [9]; with Cryptococcus neoformans [10]; in [11]) was Active. Besides, the Activity in the assay with Cryptococcus neoformans [3] was 40%; with Cryptococcus neoformans [4], 82.1%; in assay [8], “Dose-dependent effect”; with Cryptococcus neoformans [5], 94.5%. Besides, in the assay on Cryptococcus neoformans [7], the outcome was inactive. Moreover, the minimum inhibitory concentration (MIC) in the assay on Cryptococcus neoformans [2] worked out at 0.015 µg/mL (≈ 0.0429 µM).
